Data as given in ChEMBL document CHEMBL1126613, “Centrally acting serotonergic agents. Synthesis and structure-activity relationships of C-1- or C-3-substituted derivatives of 8-hydroxy-2-(di-n-propylamino)tetralin” (J Med Chem, 1993).
Where “and” joins values, the source holds several entries; their conditions need not be identical. Equal values may be shown once.

Key:
[1] = tested on: Mus musculus; assay: Behavioral time in mouse face to face assay at 0 umol/kg administered; type: functional
How it was run: (§1)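 Male CF-1 mice (Charles River, 19-29 g), 8 pairs per dose, dosed sc, ip or orally in 0.25% methylcellulose or 0.1% citric acid; 30 min absorption housed with familiar partner. Pairs from different home cages placed in small litter-floored cage; face-to-face interaction duration scored visually for 3 min. Wilcoxon rank sum (two-tailed) vs daily control, p < 0.05.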

[2] = tested on: Mus musculus; assay: Behavioral time in mouse isolation-induced aggression assay 0 umol/kg administered peritoneally; type: functional; details: in the assay text read “administered orally” for “administered peritoneally”
How it was run: (§2)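 Male CF-1 mice. Residents were isolated singly for at least 1 month; group-housed intruders were kept 4-6/cage. Mice weighed 28-30 g at first test. Residents got drug ip or orally in 0.25% methylcellulose or 0.1% citric acid 30 min before an untreated intruder was introduced. Latency to fighting was recorded, capped at 600 s. Dosing was blind, 6/group (vehicle n = 12), Wilcoxon rank sum.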

[3] = tested on: Mus musculus; assay: Behavioral time in mouse face to face assay at 32 umol/kg administered; type: functional; how it was run: as §1
[4] = tested on: Mus musculus; assay: Behavioral time in mouse face to face assay at 3.2 umol/kg administered; type: functional; how it was run: as §1
[5] = tested on: Mus musculus; assay: Behavioral time in mouse face to face assay at 0.3 umol/kg administered; type: functional; how it was run: as §1
[6] = tested on: Mus musculus; assay: Behavioral time in mouse isolation-induced aggression assay 32 umol/kg administered peritoneally; type: functional; details: in the assay text read “administered orally” for “administered peritoneally”; how it was run: as §2
[7] = tested on: Rattus norvegicus; assay: Effect on the synthesis rate of 5 HTP accumulation at the dose of 10 umol/kg in the rat ventral limbic brain region; type: functional, Limbic system
How it was run: (§3)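 Male Sprague-Dawley rats dosed sc with drug or vehicle at time zero. NSD 1015 (100 mg/kg ip) given 15 min later to block aromatic decarboxylase. Brain DOPA and 5-HTP measured by electrochemical detection with peak integration. Expressed as percent change from NSD 1015 plus saline controls. Control and test groups N = 6 each, compared by unpaired t test.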

[8] = tested on: Rattus norvegicus; assay: Effect on the synthesis rate of dopamine (DOPA) accumulation at the dose of 10 umol/kg in the rat ventral limbic brain region; type: functional, Limbic system; how it was run: as §3
[9] = tested on: Mus musculus; assay: Behavioral time in mouse face to face assay at 0 umol/kg administered subcutaneously; type: functional; how it was run: as §1
[10] = species: Felis catus; assay: Maximum decrease observed; type: functional; set-up: unit not given here
[11] = tested on: Mus musculus; assay: Behavioral time in mouse face to face assay at 0.4 umol/kg administered subcutaneously; type: functional; how it was run: as §1
[12] = tested on: Rattus norvegicus; assay: Effect on the synthesis rate of 5 HTP accumulation at the dose of 3.5 umol/kg in the rat ventral limbic brain region; type: functional, Limbic system; how it was run: as §3
[13] = tested on: Mus musculus; assay: In vivo effective dose administered subcutaneously in mouse hypothermia assay.; type: functional; details: sc
How it was run: (§4)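 Charles River CF-1 mice (18-22 g, 4 per dose), housed individually 20 min before testing. Rectal temperature taken before dosing and 20 min after (sc 0.1 mL; oral 0.2 mL by gavage needle). A drop of ≥2 °F counted as positive. Doses started at 30 mg/kg and fell by half-log until 0/4 responded.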

[14] = tested on: Felis catus; assay: Maximum decrease on arterial blood pressure at 1 mg/kg; type: functional
How it was run: (§5)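 Adult cats (2.5-4.0 kg) anesthetized with ketamine 11 mg/kg im, then chloralose 80 mg/kg iv. Femoral artery cannulated for blood pressure, femoral vein for drug. Ventilated, paralyzed with gallamine 4 mg/kg iv, rectal temperature held at 37-38 °C. Cumulative iv doses given at 20-min intervals. Maximum decrease reported following a 1 mg/kg iv dose.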

[15] = tested on: Mus musculus; assay: Tested in vivo for the maximum temperature decrease in mouse hypothermia assay.; type: functional
How it was run: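 CF-1 mice (18-22 g, 4 per dose), dosed sc or orally. Rectal temperature measured before dosing and 20 min after. The mean maximum temperature drop (°F) at 20 min after any dose is recorded as an efficacy index.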

[16] = tested on: Rattus norvegicus; assay: Effect on the synthesis rate of dopamine (DOPA) accumulation at the dose of 3.5 uM/kg in the rat ventral limbic brain region; type: functional, Limbic system; how it was run: as §3
[17] = tested on: Mus musculus; assay: Behavioral time in mouse face to face assay at 36 umol/kg administered subcutaneously; type: functional; how it was run: as §1
[18] = tested on: Mus musculus; assay: Behavioral time in mouse face to face assay at 3.5 umol/kg administered subcutaneously; type: functional; how it was run: as §1
[19] = tested on: Felis catus; assay: Dose on arterial blood pressure (BP) in anesthetized cat; type: functional; how it was run: as §5
[20] = species: Felis catus; assay: Dose at which the SND has been reduced to 50% of the pretreatment value; type: functional
How it was run: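 Adult cats (2.5-4.0 kg), ketamine 11 mg/kg im then chloralose 80 mg/kg iv, ventilated, gallamine-paralyzed, rectal temperature 37-38 °C. Sympathetic nerve discharge quantified by cumulative integration. Cumulative iv doses were given at 20-min intervals. Value is the dose reducing discharge to 50% of pretreatment.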

[21] = tested on: Mus musculus; assay: Tested in vivo for the effective dose administered orally in mouse hypothermia assay; type: functional; details: po; how it was run: as §4

C=CCN[C@@H]1CCc2cccc(OC)c2[C@@H]1C(=O)OC gave a Time [1] of 0.7 s, a Time [2] of 56 s and a Time [3] of 0.8 s. It also gave a Time [4] of 1.1 s, a Time [5] of 1 s and a Time [6] of 120 s.

For C=CC[C@@H]1c2cccc(OC)c2CC[C@H]1NCCC (relative stereo), the Change [7] was 2.7% and the Change [8] was -15%.

Compound C=CC[C@H]1c2c(O)cccc2CC[C@H]1NCCC has a Time [9] of 2.8 s, a Max decrease [10] of 10 and a Time [11] of 2.9 s. It also gave a Change [12] of -53%, an ED50 [13] of 1.1 µmol/kg and a Max decrease [14] of 55. The TMP.decrease [15] was 9.5 degrees F and 6.9 degrees F, the Change [16] was 14% and the Time [17] was 3.8 s. The Time [18] was 3.9 s, the BP [19] was 77% and the ED50 [20] was 0.09 µmol/kg. The ED50 [21] was 61 µmol/kg.
